Bioassay records (PubChem)
Rows were chosen to be rich in hits. Some 3.9% of all compounds tested hit in one or more screens of this group.
OX1R antag-1: blocks the human orexin 1 receptor; AID 434989; O43613; actives 0.43% (n = 330,000); inhibition, % at 5 µM; CHO/OX1R cells, Fluo-8 calcium fluorescence, orexin A;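 active = inhibition above its plate's threshold, mean inhibition of all tested compounds on the plate plus 3 SD, cut at about 37% in these data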;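 also: 0% = orexin A challenge wells and 100% = SB-334867-A antagonist wells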
Target sequence (O43613 whole entry, looked up): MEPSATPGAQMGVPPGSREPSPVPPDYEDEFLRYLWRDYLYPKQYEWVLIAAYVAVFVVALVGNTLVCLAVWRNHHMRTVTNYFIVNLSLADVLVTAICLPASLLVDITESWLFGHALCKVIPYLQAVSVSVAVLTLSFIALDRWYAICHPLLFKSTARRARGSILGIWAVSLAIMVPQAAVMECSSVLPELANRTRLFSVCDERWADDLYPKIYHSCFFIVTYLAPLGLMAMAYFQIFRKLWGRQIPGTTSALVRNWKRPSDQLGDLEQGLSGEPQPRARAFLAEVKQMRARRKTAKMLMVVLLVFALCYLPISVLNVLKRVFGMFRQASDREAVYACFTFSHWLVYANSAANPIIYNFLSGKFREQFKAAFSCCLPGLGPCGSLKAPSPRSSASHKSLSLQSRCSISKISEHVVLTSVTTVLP
OX1R antag-2: antagonists of human orexin 1 receptor (OX1R); O43613; OX1R-expressing cells, FRET antagonist read-out; inhibition, % at 6.6 µM; actives 1.8% (n = 330,000); AID 485270; in the data active = inhibition mostly above about 38%, no sharp cut-off; inactive = mostly below about 40%;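 also: 0% = agonist challenge alone and 100% = reference antagonist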
TAAR1 antagonist: human TAAR1 antagonism | CHO RD-HGA16 TAAR1, Fluo-8 calcium fluorescence, antagonist | inhibition, % at 3 µM | actives 1.5% (n = 360,000) | AID 624466;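 active = inhibition above a per-plate cutoff, the mean inhibition of test compounds on that plate plus 3 SD, cut at about 49% in these data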;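 also: 0% = DMSO plus EC80 beta-PEA response and 100% = DMSO alone without agonist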
Target sequence (Q96RJ0 whole entry, looked up): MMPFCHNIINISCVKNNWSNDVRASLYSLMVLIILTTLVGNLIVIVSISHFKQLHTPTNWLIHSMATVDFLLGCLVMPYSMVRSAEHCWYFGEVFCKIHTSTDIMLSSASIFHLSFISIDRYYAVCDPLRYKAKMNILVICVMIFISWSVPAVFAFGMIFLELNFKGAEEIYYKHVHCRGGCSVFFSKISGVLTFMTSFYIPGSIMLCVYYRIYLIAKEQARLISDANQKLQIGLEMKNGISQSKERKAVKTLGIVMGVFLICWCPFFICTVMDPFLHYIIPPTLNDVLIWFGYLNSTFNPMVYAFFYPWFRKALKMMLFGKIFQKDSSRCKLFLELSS
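Test system: hTAAR1-expressing CHO RD-HGA16 cells, Gα16-coupled; Probe or stimulus: EC80 β-phenethylamine stimulus; Compound dosing: single nominal final test compound concentration of 3 µM; Timing: 140 s kinetic read after compound, 140 s after agonist; Signal: Fluo-8 calcium-sensitive fluorescence; Measure: % inhibition of agonist calcium response; Controls: DMSO and EC80 PEA controls.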
TAAR1 agonist: agonists of human TAAR1 | Q96RJ0 | CHO RD-HGA16 TAAR1, Fluo-8 calcium fluorescence; vehicle wells 0%, saturating PEA agonist 100% | activation, % at 3 µM | actives 0.99% (n = 360,000) | AID 624467;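 active = activation above the mean activation of all test compounds in the run plus 3 SD, cut at about 38% in these data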
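Repeats: no replicates (n 1) | Material: CHO-derived RD-HGA16 cells with stable Gα16 and human TAAR1 | Technique: Kinetic Fluo-8 calcium fluorescence | Schedule: 17-24 h seeding, 75 min 37 °C dye, 30 min RT | Evaluation: % activation from peak over basal fluorescence ratio, DMSO-to-PEA scaled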
CHO parental Ca: counter-screen for OX1R antagonists: effect in parental CHO cells; parental CHO-K1, ATP-induced calcium, Fluo-8 fluorescence; inhibition, % at 5.6 µM; actives 0.63% (n = 330,000); AID 463079;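 active = inhibition above that plate's mean sample inhibition plus 3 SD, cut at about 26% in these data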;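 also: 0% = ATP-challenged DMSO wells and 100% = DMSO wells without ATP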
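Material: parental CHO cells / Compound: single nominal dose of 5.6 µM per compound / Signal: Fluo-8 fluorescence / Replicates: singlicate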
TAAR1 ag conf: confirmation of human TAAR1 agonists. actives 82% (n = 2,400). activation, % at 3 µM. CHO RD-HGA16 TAAR1, Fluo-8 calcium fluorescence; scaled: DMSO 0%, maximal phenethylamine 100%. shares compounds with TAAR1 agonist;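 active = activation above a cutoff set at the run's mean compound activation plus 3 SD, cut at about 39% in these data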
Ga16 ag counter: counter-screen for TAAR1 agonists: nonselective agonists in parental cells | shares compounds with TAAR1 agonist | CHO-Ga16 parental, Fluo-8 calcium fluorescence; normalized to maximal ATP response, DMSO zero | activation, % at 3 µM | actives 50% (n = 2,400);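 active = activation above the run cutoff, the mean activation over all tested wells plus 3 SD, cut at about 12% in these data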;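 also: 0% = DMSO wells and 100% = maximal ATP response on the peak over basal ratio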
TAAR1 desensitize: counter-screen for human TAAR1 agonists: agonists that desensitize TAAR1; shares compounds with TAAR1 agonist; CHO RD-HGA16 hTAAR1, Fluo-8 calcium, beta-PEA response inhibition; inhibition, % at 3 µM; actives 46% (n = 2,400); AID 651951;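 active = inhibition above the run cutoff, the mean inhibition of all test compounds plus 3 SD, cut at about 49% in these data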;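 also: beta-PEA stimulus applied at its EC80; loss of beta-PEA calcium signal after compound pretreatment read as receptor desensitization; 0% = DMSO with beta-PEA at EC80 and 100% = DMSO alone without agonist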
Ga16 nonsel ant: nonselective Ga16 antagonism, counter-screen | inhibition, % at 3 µM | actives 39% (n = 2,400) | CHO-Ga16 ATP-induced calcium, Fluo-8 fluorescence | shares compounds with TAAR1 agonist;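 active = inhibition above the plate's mean compound inhibition plus 3 SD, computed per plate, cut at about 22% in these data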;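 also: 0% = EC80 ATP with DMSO and 100% = DMSO wells without ATP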
An asterisk follows results filed as active; . = no result given.

SMILES | OX1R antag-1 | OX1R antag-2 | TAAR1 antagonist | TAAR1 agonist | CHO parental Ca | TAAR1 ag conf | Ga16 ag counter | TAAR1 desensitize | Ga16 nonsel ant
OCC1OC(n2cnc3c(NCCc4ccccc4)ncnc32)C(O)C1O (stereo unspecified) | -14.3 | 8.2 | 38.1 | 69.9* | -8.1 | 75.1* | 3.4 | 65.1* | 6.0
COc1cc(COc2ccc(-c3nnco3)cc2)ccc1OC(F)F | -12.8 | 13.6 | 20.3 | 47.9* | -8.6 | 1.8 | 2.2 | -0.7 | 5.8
COc1ccc(OC)c(N(CC(=O)NCCc2ccc(OC)c(OC)c2)S(=O)(=O)c2ccccc2)c1 | -24.8 | 28.9 | 23.1 | 7.5 | -23.1 | . | . | . | .
CCCCc1c(-c2ccccc2OC)ncn1Cc1cc(F)ccc1F | . | . | 12.9 | 4.1 | . | . | . | . | .
COc1ccccc1CNC(=O)CC1C(=O)NCCN1C1Cc2ccccc2C1 (stereo unspecified) | -20.0 | 30.5 | 19.2 | 69.6* | -24.5 | 72.4* | 5.2 | 2.7 | -1.5
O=C(COc1ccc(F)cc1Br)N1CCc2ccccc21 | -20.9 | 12.5 | 82.8* | 75.9* | -15.4 | 1.1 | 2.9 | -7.2 | 0.9
O=C(CCN1CCc2ccccc2C(c2ccccc2)C1)c1ccc2c(c1)OCCO2 (stereo unspecified) | -29.9 | 23.9 | 52.5* | 73.2* | -23.3 | 74.6* | 0.9 | 76.5* | 12.0
CC1CN(C(NC(=O)C(C)(C)C)C(Cl)(Cl)Cl)CC(C)O1 (stereo unspecified) | -8.5 | 11.4 | 18.8 | 65.0* | -6.3 | 85.0* | 3.0 | 30.5 | -1.6
Cn1c(=O)c(C(=O)COC(=O)c2cc(C3CC3)nc3ccccc23)c(N)n(Cc2ccccc2)c1=O | -3.1 | 58.8 | -4.0 | 3.5 | -1.4 | . | . | . | .
O=C1OC(c2ccccc2)(N(Nc2ccccc2)c2ccccc2)c2ccccc21 (stereo unspecified) | . | . | 16.4 | 3.3 | . | . | . | . | .
S=c1[nH]ccn1CCc1ccccc1 | -17.8 | -0.3 | 4.0 | 61.8* | -10.6 | 64.0* | -0.4 | 35.9 | 1.4
Cc1cccc(-c2noc(CN(C)S(=O)(=O)c3cc(Cl)ccc3Cl)n2)c1 | 16.5 | 12.1 | -1.5 | 10.3 | -11.8 | . | . | . | .
CC(C)(C)c1ccc(-c2cc(-c3ccccc3O)[nH]n2)cc1 | -18.6 | 16.5 | -16.8 | 6.7 | 2.5 | . | . | . | .
C=CCN1C(=O)C2(NC(=O)c3ccccc3N2)c2ccccc21 (stereo unspecified) | 12.2 | 8.1 | 6.9 | 2.2 | -3.4 | . | . | . | .
Cc1cccc(CCNCc2c(C(=O)O)c(C)n(-c3ccccc3)c2C)c1 | -34.6 | 0.2 | 6.4 | 58.0* | -29.1 | 77.7* | 0.5 | 43.8 | 2.9
COc1cc(CNCCc2ccccc2F)ccc1OCc1ccc(Cl)nc1 | -22.2 | 7.1 | 36.1 | 73.2* | -12.4 | 77.1* | 9.5 | 56.6* | 19.6
CCCCCCCCN1C(=O)[C@H](CC(=O)NCc2cccs2)C[C@@]2(C(=O)OC)CC(C)(C)CC=C12 | . | . | -20.1 | -1.1 | . | . | . | . | .
O=C(COCC(=O)N/N=C/c1ccc(F)cc1)N/N=C/c1ccc(F)cc1 | -6.7 | 17.3 | 7.2 | 54.3* | 5.3 | 66.3* | 0.5 | 42.3 | 14.1
NCc1c(O)ccc2ccccc12 | -9.1 | 3.8 | . | . | -8.7 | . | 1.8 | . | 7.5
Oc1ccccc1-c1cc(C(F)(F)C(F)F)nc(-c2ccccc2)n1 | -5.9 | 9.7 | 4.9 | 9.4 | -11.0 | . | . | . | .
Cc1ccc(C(C)C)c(Oc2cnccn2)c1 | -7.7 | -2.6 | -5.5 | 4.5 | -6.4 | . | . | . | .
CC(=O)NC(CC(=O)OCC(=O)N1CCc2ccccc21)c1ccccc1 (stereo unspecified) | -21.1 | -1.6 | -5.1 | -1.6 | -7.4 | . | . | . | .
O=C(N[C@H](C(=O)N1CCC[C@H]1C(=O)NCCc1ccccc1Cl)c1ccccc1)C1CCCC1 | . | . | 11.8 | 23.5 | . | . | . | . | .
COc1ccc([N+](=O)[O-])cc1/C=N/NC(=O)Cc1ccccc1 | -12.6 | 20.5 | -0.5 | 4.4 | 4.3 | . | . | . | .
O=C(c1nc2ccccn2c1CNCC1OCCc2ccccc21)N1CCOCC1 (stereo unspecified) | -27.6 | 12.0 | . | . | -23.7 | . | 3.4 | . | 12.6
SMILES | OX1R antag-1 | OX1R antag-2 | TAAR1 antagonist | TAAR1 agonist | CHO parental Ca | TAAR1 ag conf | Ga16 ag counter | TAAR1 desensitize | Ga16 nonsel ant
CCCSc1ccc(C(=O)Nc2ccc(F)cc2F)cn1 | -24.2 | 17.9 | 28.8 | 66.8* | 8.0 | 17.6 | 0.6 | -12.1 | 1.8
CCCCNc1c(-c2ccc(OC)c(SC(C)CC)c2)nc2ccc(Cl)cn12 (stereo unspecified) | -18.1 | 14.7 | 22.9 | 7.1 | -12.0 | . | . | . | .
CCCCCCOc1ccc(/C(C)=N/NC2=NCCN2)cc1 | -1.1 | 11.4 | 20.7 | 62.8* | 5.1 | 48.2* | 22.8* | 36.7 | 24.2*
COc1ccccc1CC(=O)N1CCN(c2ccccc2F)CC1 | -33.2 | -0.6 | 8.5 | 3.4 | -1.3 | . | . | . | .
O=C(N[C@@H](Cc1cccnc1)C(=O)N1CCC[C@H]1C(=O)NCCc1ccccc1Cl)C1CC1 | . | . | 26.0 | 46.2* | . | 70.0* | 0.3 | 58.4* | 5.9
CNc1nc(NCCOc2ccccc2Cl)c2sccc2n1 | . | . | 71.6* | 71.8* | . | 51.4* | 49.7* | 57.2* | 46.9*
CN(C)c1ccc(NC(=O)Nc2nc(C(N)C3CCCCC3)cs2)cc1 (stereo unspecified) | . | . | 0.8 | 2.6 | . | . | . | . | .
CCc1nc(N)c(C#N)c(-c2ccco2)c1C | -9.2 | 30.4 | -17.8 | 80.6* | -1.6 | 3.8 | 2.6 | 2.2 | 3.4
COc1ccc(-c2ccc3c(n2)CCCN3S(=O)(=O)c2ccc(C#N)cc2)cc1 | . | . | -28.9 | 0.9 | . | . | . | . | .
COc1cccc(NC(=S)NC(=O)Cc2ccc(Cl)cc2)c1 | 9.0 | -2.2 | 84.1* | 92.8* | 9.0 | 123.6* | 82.8* | 91.1* | 68.7*
COc1ccc(CC(N)c2csc(NC(=O)Nc3cccc(C(F)(F)F)c3)n2)cc1 (stereo unspecified) | . | . | 64.9* | 84.5* | . | 79.6* | 42.4* | 65.3* | 54.5*
Cn1cc(C(=O)N2CCc3ccccc32)cn1 | -8.9 | 1.1 | -10.6 | -0.7 | -7.4 | . | . | . | .
